# In ChEMBL document CHEMBL4382240, “Discovery of novel 2,5-dihydroxyterephthalamide derivatives as multifunctional agents for the treatment of Alzheimer's disease” (Bioorg Med Chem, 2018):
# Calls of active or inactive are those of the source. The calls are words filed in the database; no cut-off is given here.
# Legend:
# [1] = species: Homo sapiens; assay: Anti-inflammatory activity in […] cells assessed as inhibition of LPS-stimulated NO release preincubated for 30 mins followed by LPS stimulation and measured after 24 hrs by Griess reagent based assay; format: functional, cell-based
# [2] = biological target: Acetylcholinesterase (Electrophorus electricus, UniProt O42275); assay: Inhibition of electric eel AChE using acetylthiocholine iodide as substrate after 15 mins by Ellman's method
# [3] = Antioxidant activity assessed as trolox equivalent of APPH-induced radical scavenging activity at 5 uM preincubated for 15 mins followed by AAPH addition measured every minute for 90 mins by ORAC fluorescein assay; format: functional
# Outline: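 ORAC-FL in 75 mM phosphate buffer, pH 7.4. Fluorescein (150 nM final) and sample (tested at 1–10 µM) incubated 15 min at 37 °C. AAPH (12 mM final) then added, and fluorescence (ex 485/em 535 nm) read every minute for 90 min. Trolox standard 1–8 µM; result expressed as µM Trolox equivalent per µM compound. Duplicate wells; three independent experiments.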
# [4] = biological target: Acetylcholinesterase (Electrophorus electricus) (UniProt O42275); assay: Mixed-type inhibition of electric eel AChE at 2.5 to 10 uM preincubated for 15 mins followed by varying levels of acetylthiocholine iodide substrate addition by Lineweaver-Burk plot analysis
# [5] = Metal chelating activity assessed as compound-Al3+ complex formation at 37.5 uM after 30 mins by UV spectrometry method
# Outline: (§1)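 Compound and metal salt (CuCl2, ZnCl2, FeSO4 or AlCl3), each 37.5 µM final in methanol, incubated 30 min at room temperature. UV-vis spectra recorded from 200 to 600 nm and compared with the compound alone.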
# [6] = Metal chelating activity assessed as compound-Zn2+ complex formation at 37.5 uM after 30 mins by UV spectrometry method; outline: as §1
# [7] = biological target: T1, Amyloid-beta precursor protein (Homo sapiens, UniProt P05067); assay: Inhibition of human amyloid beta (1 to 42) self-induced aggregation at 25 uM after 24 hrs by Thioflavin T based fluorometric assay relative to control
# Outline: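 Aβ1-42 (25 µM final) incubated with compound (25 µM final) in 50 mM phosphate buffer, pH 7.4, for 24 h at 37 °C under a sealing film. ThT (5 µM) in 50 mM glycine-NaOH, pH 8.5, then added and fluorescence measured. Triplicate; mean ± SD of three independent experiments.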
# [8] = Inhibition of Cu2+ induced human amyloid beta (1 to 42) aggregation at 25 uM after 24 hrs by Thioflavin T based fluorometric assay relative to control
# Outline: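 Aβ1-42 (25 µM) and Cu2+ (25 µM) in HEPES buffer (20 mM, pH 6.6, 150 mM NaCl), with or without compound (25 µM final), incubated 24 h at 37 °C. ThT (5 µM) in glycine-NaOH, pH 8.5, added and fluorescence read. Triplicate; three independent experiments.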
# [9] = biological target: T1, Amyloid-beta precursor protein; assay: Inhibition of human amyloid beta (1 to 42) self-induced aggregation after 24 hrs by Thioflavin T based fluorometric assay
# Outline: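 Self-induced Aβ1-42 aggregation (25 µM peptide) in phosphate buffer, pH 7.4, for 24 h at 37 °C with varying compound concentrations. Aggregation read by ThT fluorescence (5 µM ThT, glycine-NaOH pH 8.5).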
# [10] = biological target: T1, Amyloid-beta precursor protein; assay: Disaggregation of self-induced preformed fibrils of human amyloid beta (1 to 42) at 25 uM after 24 hrs by Thioflavin T based fluorometric assay relative to control
# Outline: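 Aβ1-42 diluted in HEPES buffer (20 mM, pH 6.6, 150 mM NaCl) and pre-aggregated 24 h at 37 °C. Compound (25 µM) then added for another 24 h at 37 °C on a sealed plate. Remaining fibrils read by ThT fluorescence in glycine-NaOH, pH 8.5. Triplicate; three independent experiments.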
# [11] = Effective permeability of the compound in PBS/EtOH at 100 ug/ml after 18 hrs by PAMPA; format: ADME; conditions: read-out: Peff
# [12] = Cytotoxicity against […] cells assessed as decrease in cell viability up to 10 uM preincubated for 30 mins followed by LPS stimulation and measured after 24 hrs by MTT assay; format: cell-based
# Outline: (§2)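 BV-2 cells grown 24 h, then treated with compound (0.5, 2.5, 10.0 µM) for 30 min, with or without LPS (1.0 µg/mL), for a further 24 h. MTT (5 mg/mL) added for 4 h, formazan dissolved in DMSO, A490 read. Viability given as percent of untreated cells. Triplicate wells; three independent experiments.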
# [13] = Cytotoxicity against […] cells assessed as decrease in cell viability up to 10 uM measured after 24 hrs by MTT assay; format: cell-based; outline: as §2
# [14] = Effect on NO release in […] cells up to 10 uM after 24 hrs by Griess reagent based assay; format: ADME, cell-based
# Outline: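 BV-2 cells in DMEM treated with compound alone, without LPS, up to 10 µM. Nitrite in culture supernatant measured by Griess reagent (A540) against a NaNO2 standard curve. Mean ± SD of three independent experiments.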
# [15] = Anti-inflammatory activity in […] cells assessed as inhibition of LPS-stimulated NO release at 2.5 uM preincubated for 30 mins followed by LPS stimulation and measured after 24 hrs by Griess reagent based assay relative to control; format: functional; conditions: BV-2
# Outline: (§3)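 BV-2 cells cultured 24 h in DMEM (10% FBS, glutamine, pyruvate, pen/strep) at 37 °C, 5% CO2. Compound (DMSO stock diluted in PBS) added 30 min before LPS (1.0 µg/mL), then 24 h. Nitrite in supernatant measured by Griess reagent for 10 min at room temperature, A540, against a NaNO2 standard curve. Triplicate wells; mean ± SD of three independent experiments.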
# [16] = Anti-inflammatory activity in […] cells assessed as inhibition of LPS-stimulated NO release at 10 uM preincubated for 30 mins followed by LPS stimulation and measured after 24 hrs by Griess reagent based assay relative to control; format: functional; conditions: BV-2; outline: as §3
# [17] = Anti-inflammatory activity in […] cells assessed as inhibition of LPS-stimulated TNFalpha release at 2.5 uM preincubated for 30 mins followed by LPS stimulation and measured after 24 hrs by ELISA relative to control; format: functional; conditions: BV-2
# Outline: (§4)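 Confluent BV-2 cells in DMEM preincubated 30 min with compound, tested over 0.5–10 µM, then stimulated with LPS (1.0 µg/mL) for 24 h. Released TNF-α measured by ELISA following kit instructions. Triplicate wells; mean ± SD of three independent experiments.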
# [18] = Anti-inflammatory activity in […] cells assessed as inhibition of LPS-stimulated TNFalpha release at 10 uM preincubated for 30 mins followed by LPS stimulation and measured after 24 hrs by ELISA relative to control; format: functional; conditions: BV-2; outline: as §4
# [19] = species: Homo sapiens; assay: Anti-inflammatory activity in […] cells assessed as inhibition of LPS-stimulated TNFalpha release at 0.5 uM preincubated for 30 mins followed by LPS stimulation and measured after 24 hrs by ELISA; format: functional, cell-based; outline: as §4
# T1 sequence (P05067 whole entry): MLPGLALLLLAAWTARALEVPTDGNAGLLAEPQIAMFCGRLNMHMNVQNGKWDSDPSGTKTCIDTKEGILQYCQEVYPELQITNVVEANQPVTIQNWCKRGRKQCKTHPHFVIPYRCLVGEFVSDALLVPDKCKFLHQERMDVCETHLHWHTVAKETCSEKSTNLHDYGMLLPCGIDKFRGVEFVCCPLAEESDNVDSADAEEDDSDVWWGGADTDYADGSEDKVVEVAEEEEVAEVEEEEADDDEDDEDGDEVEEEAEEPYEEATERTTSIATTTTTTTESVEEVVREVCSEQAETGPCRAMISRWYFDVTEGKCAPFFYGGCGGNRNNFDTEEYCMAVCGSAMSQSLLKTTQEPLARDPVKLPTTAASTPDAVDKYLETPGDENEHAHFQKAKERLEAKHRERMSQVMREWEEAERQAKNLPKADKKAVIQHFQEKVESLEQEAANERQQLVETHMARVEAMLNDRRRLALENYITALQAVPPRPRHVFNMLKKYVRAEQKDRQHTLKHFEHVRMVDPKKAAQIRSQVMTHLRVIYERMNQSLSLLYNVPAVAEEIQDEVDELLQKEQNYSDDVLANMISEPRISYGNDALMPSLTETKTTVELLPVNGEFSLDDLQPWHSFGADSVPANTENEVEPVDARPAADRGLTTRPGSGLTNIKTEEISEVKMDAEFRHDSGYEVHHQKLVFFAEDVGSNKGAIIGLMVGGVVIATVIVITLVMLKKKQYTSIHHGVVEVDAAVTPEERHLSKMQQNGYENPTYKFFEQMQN
# Chain of Acetylcholinesterase (O42275 whole entry): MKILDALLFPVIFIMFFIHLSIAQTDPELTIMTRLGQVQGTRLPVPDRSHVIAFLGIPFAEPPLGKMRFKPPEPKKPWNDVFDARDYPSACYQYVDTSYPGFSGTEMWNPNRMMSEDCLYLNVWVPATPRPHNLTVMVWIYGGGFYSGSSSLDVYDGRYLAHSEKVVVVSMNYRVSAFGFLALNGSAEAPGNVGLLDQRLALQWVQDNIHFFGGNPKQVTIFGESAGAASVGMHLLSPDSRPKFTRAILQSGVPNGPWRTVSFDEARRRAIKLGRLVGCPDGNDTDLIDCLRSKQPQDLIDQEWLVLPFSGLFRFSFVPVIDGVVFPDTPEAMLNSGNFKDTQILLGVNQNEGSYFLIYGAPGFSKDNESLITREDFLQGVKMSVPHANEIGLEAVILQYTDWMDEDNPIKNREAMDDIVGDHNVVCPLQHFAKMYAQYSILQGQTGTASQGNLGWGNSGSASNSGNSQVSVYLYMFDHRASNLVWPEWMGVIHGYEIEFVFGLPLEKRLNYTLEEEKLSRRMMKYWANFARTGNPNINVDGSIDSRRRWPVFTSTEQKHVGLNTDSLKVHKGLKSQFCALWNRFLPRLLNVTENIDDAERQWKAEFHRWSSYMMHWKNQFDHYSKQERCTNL
# Chain of Acetylcholinesterase (Electrophorus electricus) (O42275 24-633 limits assumed): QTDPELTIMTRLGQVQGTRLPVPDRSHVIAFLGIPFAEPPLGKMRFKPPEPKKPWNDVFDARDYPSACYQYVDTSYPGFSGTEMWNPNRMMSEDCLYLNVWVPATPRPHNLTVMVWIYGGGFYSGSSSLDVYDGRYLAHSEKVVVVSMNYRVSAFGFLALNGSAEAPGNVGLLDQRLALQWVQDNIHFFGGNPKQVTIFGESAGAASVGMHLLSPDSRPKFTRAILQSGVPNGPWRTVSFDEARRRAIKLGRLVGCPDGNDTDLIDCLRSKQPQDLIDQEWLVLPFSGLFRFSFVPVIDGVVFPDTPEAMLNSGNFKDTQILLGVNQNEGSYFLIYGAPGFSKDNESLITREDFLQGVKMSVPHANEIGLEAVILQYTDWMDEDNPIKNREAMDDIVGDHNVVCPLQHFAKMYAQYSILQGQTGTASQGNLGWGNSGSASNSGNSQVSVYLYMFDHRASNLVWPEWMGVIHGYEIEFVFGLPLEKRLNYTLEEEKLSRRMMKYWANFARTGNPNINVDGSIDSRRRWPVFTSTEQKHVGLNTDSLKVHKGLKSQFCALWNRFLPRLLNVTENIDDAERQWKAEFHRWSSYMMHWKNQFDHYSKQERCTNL
structure (smiles),measurement,setting,value
CCN(CCCCNC(=O)c1cc(O)c(C(=O)NCCCCN(CC)Cc2ccccc2OC)cc1O)Cc1ccccc1OC,inhibition,[1],Dose-dependent effect
same,IC50,[2],5.12 µM
same,Activity,[3],0.97 equiv
same,inhibition,[4],Active
same,Activity,[5],Active
same,Activity,[6],inactive
same,inhibition,[7],96.2%
same,inhibition,[8],71.7%
same,IC50,[9],3.05 µM
same,Activity,[10],75.2%
same,"Papp at 18 h, 100 ug/ml",[11],4.45 ×10⁻⁶ cm/s
same,Activity,[12],Non-Toxic
same,Activity,[13],Non-Toxic
same,Activity,[14],Non-Toxic
same,inhibition at 2.5 µM,[15],30%
same,inhibition at 10 µM,[16],58.3%
same,inhibition at 2.5 µM,[17],37.1%
same,inhibition at 10 µM,[18],55.3%
same,inhibition,[19],inactive
